Source: ChEMBL document CHEMBL4513216, “Probing the Open Global Health Chemical Diversity Library for Multistage-Active Starting Points for Next-Generation Antimalarials” (ACS Infect Dis, 2020)

Experiment: Toxicity liver stage against HepG2, at 10uM
Format: cell-based
Set-up: test concentration 10 uM, cell line HepG2-A16-CD81EGFP
Conditions: human, HepG2-A16-CD81EGFP cells; read-out: INHIBITION
Procedure, shortened: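 Uninfected HepG2-A16-CD81EGFP cells, 3 × 10^3 per well, 1536-well, plated on prespotted compound at 10 μM final, parasite-free screening media added to match infected plates; puromycin 10 μM positive, DMSO 0.5% negative; run in parallel with 48 h PbLuc assay at 37 °C, 5% CO2; viability by CellTiter-Glo luminescence, normalized to controls.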

Compound	cytotoxicity at 10 µM
Cc1nc(N2CCN(C)CC2)ncc1C(=O)N1CCCCC1	0.305%
COC(=O)CC1c2cccnc2C(=O)N1Cc1ccccc1 (configuration not stated)	1.19%
O=C(NCCc1c[nH]cn1)c1ccc2c(c1)C(=O)N(C1CCCC1)C2=O	-6.09%
COc1nn(C)cc1C(=O)NCC1(O)CCc2ccccc2C1 (configuration not stated)	-6.98%
Cc1cc(C(O)CCNS(=O)(=O)c2ccc(Cl)s2)c(C)o1 (configuration not stated)	-3.95%
CC(=O)N1CCN(c2ncnc3cc4c(cc23)OCCO4)CC1	13.4%
CCN1CCN(c2nsc(-c3cccnc3)c2C#N)CC1	-4.2%
CCn1nc(C)c2nc(C(C)C)nc(NCc3ccccn3)c21	7.09%
CN(Cc1cnn(C)c1)C(=O)c1cc(C(F)(F)F)n(C)n1	8.52%
CCn1cc(S(=O)(=O)NC2CCCC2)cn1	-7.31%
CC1(C(=O)N2CCN(c3cnccn3)CC2)CNCCO1 (configuration not stated)	6.99%
Cc1ccc(C(=O)N2CCCCC2c2[nH]ncc2S(C)(=O)=O)s1 (configuration not stated)	-11.4%
CCc1nccn1-c1cccc(C2CCCN2S(=O)(=O)N(C)C)n1 (configuration not stated)	-9.85%
CS(=O)(=O)c1ccc(NC(=O)NC2(c3ccccc3)CCC2)cc1	5.64%
Cc1n[nH]c(C2CN(CCNC3CCCCC3)CCO2)n1 (configuration not stated)	-8.29%
CC(OCC1CC1)C(=O)Nc1cccc(C(=O)Nc2ccccn2)c1 (configuration not stated)	2.56%
CC1CN(CC(=O)NCc2ccc(F)cc2)CCN1c1nccs1 (configuration not stated)	-1.22%
Cc1ccc(F)c2c1CCCN2C(=O)Cc1c(C)nn(C)c1C	13.6%
CC(C)Cc1noc(CNc2cc3c(cc2Cl)OCCCO3)n1	6.48%
O=C(CC1CCN(CCN2CCCCC2)CC1)N1CCOCC1	-3.91%
O=C(NCC1CCOC1)c1cc(-c2ccc(F)cc2)[nH]n1 (configuration not stated)	-6.96%

Compound	cytotoxicity at 10 µM
CC(C)c1noc(C(C)N2CCC(c3nc4ccccc4[nH]3)CC2)n1 (configuration not stated)	-3.17%
O=C1OCCCN1Cc1nc(-c2ccncc2)no1	6.77%
CCc1nnc(C(C)N2CCCN(C(=O)OCC(C)C)CC2)o1 (configuration not stated)	4.96%
NC(=O)c1cnn2c1NCC(CNCC1(c3ccccc3)CCCC1)C2 (configuration not stated)	-7.38%
CCC(NCCn1cccn1)C(=O)Nc1cc(C)on1 (configuration not stated)	13.4%
CC(C)c1ccc(/C=C/CC(=O)NC2CCN(C(N)=O)C2)cc1 (configuration not stated)	0.838%
c1ccc(C2(CNCc3cnc(N4CCOCC4)nc3)CC2)cc1	-0.813%
O=C(CN1CSCC1=O)NCC1CCN(c2ccccc2)C1 (configuration not stated)	1.19%
COc1cc(NC(=O)NC2CC2)ccc1N1CCOC1=O	-6.44%
COc1ccc2[nH]cc(C3CCN(CCC(N)=O)CC3)c2c1	-1.22%
Cc1nc(CN2CCC(CNC(=O)C3(C)CCCC3)CC2)oc1C	7.66%
CNC(=O)COc1nc(C(C)(C)C)no1	-0.425%
CC(C)CNC(=O)Cn1cc(C(N)=O)c(-c2ccccc2)n1	-6.98%
CC1CCCN(C(=O)NCC(F)F)C1 (configuration not stated)	13.6%
c1cnn(CC2CN(CCCOc3ccc4c(c3)OCO4)CCO2)c1 (configuration not stated)	0.568%
CC(C)N(Cc1ccc(Cl)c(Cl)c1)C(=O)CCn1cncn1	6.63%
Cc1ccc(CNC(=O)CCN2CCN(c3ccccn3)CC2)n1C	19.8%
Cn1cnc2c1CCN(C(C(=O)N1CCCCC1)c1ccccc1)C2 (configuration not stated)	-5.34%
O=C(COCC1CC1)Nc1ncccc1O	11%
N#Cc1cnn(CCN2CCOC(CNc3cccnn3)C2)c1 (configuration not stated)	-3.85%
CC(C)c1nn(C)c(N(C)C)c1CNC1CCC(O)CC1 (configuration not stated)	1.63%

Compound	cytotoxicity at 10 µM
O=C(NC1(C(=O)NC2CCCC2)CCCC1)c1ccc2[nH]ncc2c1	4.73%
CNc1cc2c(nn1)CCN(C(=O)c1ccccc1-n1cccn1)C2	1.91%
CCc1nncn1CCNC(=O)Nc1ccc(OC)c(C)c1	9.89%
NS(=O)(=O)CCNC(=O)c1nnn(-c2ccc(F)cc2)c1C1CC1	-14.3%
COc1ccc(C(CO)NC(=O)Nc2cccc(C#N)c2)cc1 (configuration not stated)	-17.9%
O=C(NCC(O)c1ccc(F)c(F)c1)c1cccnc1O (configuration not stated)	-13.6%
CCc1ncncc1C(=O)NCCN1CCC(C)CC1	-15.6%
CCc1cnc(N2C[C@@H]3[C@@H](C(=O)N(C)C)CCS(=O)(=O)[C@@H]3C2)nc1	-108%
COc1ccc2[nH]cc(-c3ccnc(N4CCC(C)CC4)n3)c2c1	-7.3%
CC[C@H](C)[C@H](N)C(=O)Nc1nc(-c2cnc(N3CCOCC3)nc2)cs1	-8.72%
O=C(O)c1ccc(C2CCCN(C(=O)c3ccc[nH]3)C2)cc1 (configuration not stated)	-10.5%
Cc1ncccc1Oc1ncnc(N2CCCC(O)(CO)CC2)c1C (configuration not stated)	4.3%
CCNc1ncc(C(=O)N2CCc3c(nc(C)nc3N(C)C)C2)cn1	-3.28%
O=C(c1ccncc1F)N1CCCC(c2nccn2CC2CCC2)C1 (configuration not stated)	5.94%
O=C1CC2(CCN(CCCO)CC2)CN1Cc1ccc(F)c(F)c1	-7.73%
COCCN(Cc1cnn(C)c1)C(=O)C1CCN(C2CCCCC2)CC1	12.6%
CCCC(=O)Nc1ccc(CC(=O)N(CC)CC2CCCCO2)cc1 (configuration not stated)	-9.24%
CCN(CC)Cc1cc(C(=O)N2CC[C@@]3(O)CCCC[C@H]3C2)c(C)o1	2.93%
O=C(CCc1cccs1)N1CCc2[nH]nc(COc3ccccc3)c2C1	0.621%
CCc1nnc(CN(C)c2cc(C)nc3c(C)c(C)nn23)o1	0.126%
Cc1cncc(C(=O)N2CCNCC2C(=O)Nc2ccc(C)nc2)c1 (configuration not stated)	-5.19%

Compound	cytotoxicity at 10 µM
COCCc1ncc(CN2CCCC(C(=O)c3ccccc3)C2)cn1 (configuration not stated)	-1.38%
C=C(C)COc1ccccc1CNC(CC)c1ccnn1C (configuration not stated)	-4.7%
Clc1ccc(CN2CCC(C3CCN(Cc4cccnc4)CC3)C2)cc1 (configuration not stated)	11.3%
Cc1ccc(C(=O)N2CCC3(CCC(=O)N(CC(N)=O)C3)CC2)cc1	-0.527%
CCCc1nc(N2CC[C@@H](c3ccc4ccccc4c3)[C@H](O)C2)no1	-0.471%
CC(=O)c1cc(CN2C[C@@H](C(=O)O)[C@H](c3cccnc3)C2)cs1	4.11%
CCC(C(=O)NCc1cc(N2CCOCC2)ncn1)n1cccn1 (configuration not stated)	1.44%
CN(C)C(=O)CCCNC(=O)C(c1cccc(F)c1)N(C)C (configuration not stated)	-25.3%
Cc1ccc(C(=O)N2CCC3(CCC(=O)N(CC(N)=O)C3)CC2)c(O)c1	-11.5%
CC(C)Cc1noc(CN(C)C(=O)C2COc3ccccc3C2)n1 (configuration not stated)	-9.12%
C=Cc1ccc(C(=O)N2CCCC(Nc3ccc(F)cc3)C2)cc1 (configuration not stated)	-22.1%
Cc1noc(C)c1C1CCCN1C(=O)CN1CC2(CCNCC2)OC1=O (configuration not stated)	-5.24%
C[C@H](O)CNC(=O)c1cnc(-c2ccccc2)nc1O	-17.8%
CSc1ncc(Cl)c(C(=O)NC(Cc2ccccc2)C(=O)O)n1 (configuration not stated)	-17.3%
CS(=O)(=O)N1CCCC(C(=O)Nc2cnn(Cc3ccc(Cl)cc3)c2)C1 (configuration not stated)	-6.5%
O=C(CN1CCC(c2ccccc2)C1)NC(=O)NCC(F)(F)F (configuration not stated)	-12.1%
COCC1CN(Cc2ccc(C)o2)Cc2cnn(CC3CCOCC3)c21 (configuration not stated)	1.87%
COCCNC(=O)C[C@@H]1COC[C@H]2CN(CC3CCOCC3)C[C@@H]12	-92.9%
O=C1C[C@@H]2CC[C@H](CN1)N2C(=O)CCc1ccsc1	-6.06%
